Results published in ChEMBL document CHEMBL1145812, “Synthesis and biological evaluation of 18-methoxycoronaridine congeners. Potential antiaddiction agents” (J Med Chem, 2003).

Tests used:
[1] = Relative inhibition index (RI) was determined as the % recovery / (rate of inhibition) and is expressed relative to Compound 3; type: functional
Outline: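 Read from the same α3β4 whole-cell ACh (1 mM) co-application recordings. The index is percent recovery divided by rate of inhibition, normalised to the parent reference ligand. Values below 1.0 mean lower Ki; values above 1.0 mean higher Ki.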

[2] = biological target: Mu-type opioid receptor (Cavia porcellus) (UniProt P97266); assay: Inhibition of [3H]DAMGO binding to Opioid receptor mu 1 from guinea pig brain membranes; design: concentration or dose not given beside the values; details: concentration not given here
Outline: (§1)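 Guinea pig brain membranes (0.5 mg protein/sample) were incubated at 25 °C in 50 mM Tris-HCl, pH 7.5, with receptor-specific radioligand and compound at 1 µM. Nonspecific binding was defined with 10 µM naloxone. Values are the mean ± SE of three separate experiments, each run in triplicate.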

[3] = biological target: T1, Neuronal acetylcholine receptor; alpha3/beta4 (Homo sapiens, UniProt P30926+P32297); assay: Rate of inhibition of Ach evoked currents at alpha3-beta4 nicotinic acetylcholine receptor by 20 uM concentration; type: functional
Outline: (§2)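 HEK293 cells transiently co-transfected with nAChR α3 and β4 cDNAs plus EGFP; EGFP-positive cells recorded 12–36 h later by whole-cell voltage clamp at -70 mV. Pipette: CsCl/CsF/HEPES/EGTA, pH 7.2; bath: NaCl/KCl/HEPES/glucose, pH 7.3. Each compound was co-applied at 20 µM (one at 18 µM) with 1 mM ACh. Reported: percent inhibition, rate of inhibition and percent recovery, as mean ± SEM.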

[4] = biological target: T1, Neuronal acetylcholine receptor; alpha3/beta4; assay: Inhibition of Ach evoked currents at alpha3-beta4 nicotinic acetylcholine receptor by 20 uM concentration; type: functional; outline: as §2
[5] = biological target: Kappa-type opioid receptor (Cavia porcellus) (UniProt P41144); assay: Inhibition of [3H]U-69593 binding to Opioid receptor kappa 1 from guinea pig brain membranes; design: concentration or dose not given beside the values; details: concentration not given here; outline: as §1
[6] = biological target: Kappa-type opioid receptor (Cavia porcellus, UniProt P41144); assay: Binding affinity was determined against Opioid receptor kappa 1 from guinea pig brain membranes
[7] = biological target: T1, Neuronal acetylcholine receptor; alpha3/beta4; assay: Recovery from Ach evoked currents at alpha3-beta4 nicotinic acetylcholine receptor at 20 uM; type: functional; outline: as §2
[8] = biological target: Mu-type opioid receptor (Cavia porcellus) (UniProt P97266); assay: Inhibitory activity was determined against Opioid receptor mu 1 from guinea pig brain membranes at 1 uM concentration, using 0.25 nM of [3H]DAMGO radioligand; details: Membrane; outline: as §1
[9] = biological target: T1, Neuronal acetylcholine receptor; alpha3/beta4; assay: Recovery from Ach evoked currents at alpha3-beta4 nicotinic acetylcholine receptor at 20 uM concentration; type: functional; outline: as §2
[10] = biological target: T1, Neuronal acetylcholine receptor; alpha3/beta4; assay: Rate of inhibition of Ach evoked currents at Nicotinic acetylcholine receptor alpha3-beta4 by 20 uM concentration; type: functional; outline: as §2
[11] = biological target: T1, Neuronal acetylcholine receptor; alpha3/beta4; assay: Inhibition of Ach evoked currents at Nicotinic acetylcholine receptor alpha3-beta4 by 20 uM concentration; type: functional; outline: as §2
[12] = biological target: T1, Neuronal acetylcholine receptor; alpha3/beta4; assay: Recovery from Ach evoked currents at Nicotinic acetylcholine receptor alpha3-beta4 at 20 uM concentration; type: functional; outline: as §2
[13] = biological target: T1, Neuronal acetylcholine receptor; alpha3/beta4; assay: Recovery from Ach evoked currents at Nicotinic acetylcholine receptor alpha3-beta4 at 18 uM concentration; type: functional; outline: as §2
[14] = biological target: T1, Neuronal acetylcholine receptor; alpha3/beta4; assay: Inhibition of Ach evoked currents at Nicotinic acetylcholine receptor alpha3-beta4 by 18 uM concentration; type: functional; outline: as §2
[15] = biological target: T1, Neuronal acetylcholine receptor; alpha3/beta4; assay: Rate of inhibition of Ach evoked currents at Nicotinic acetylcholine receptor alpha3-beta4 by 18 uM concentration; type: functional; outline: as §2
[16] = biological target: Mu-type opioid receptor (Cavia porcellus, UniProt P97266); assay: Binding affinity was determined against Opioid receptor mu 1 from guinea pig brain membranes
[17] = biological target: T1, Neuronal acetylcholine receptor; alpha3/beta4; assay: Binding affinity towards Nicotinic acetylcholine receptor alpha3-beta4 determined from kinetic measures of koff/kon; type: protein-complex assay
Outline: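 Ki was estimated as koff/kon from α3β4 whole-cell recordings with drug at 20 µM co-applied with 1 mM ACh. koff was taken from the rate of recovery and kon from the rate of inhibition.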

Chain of Kappa-type opioid receptor (Cavia porcellus) (P41144 whole entry): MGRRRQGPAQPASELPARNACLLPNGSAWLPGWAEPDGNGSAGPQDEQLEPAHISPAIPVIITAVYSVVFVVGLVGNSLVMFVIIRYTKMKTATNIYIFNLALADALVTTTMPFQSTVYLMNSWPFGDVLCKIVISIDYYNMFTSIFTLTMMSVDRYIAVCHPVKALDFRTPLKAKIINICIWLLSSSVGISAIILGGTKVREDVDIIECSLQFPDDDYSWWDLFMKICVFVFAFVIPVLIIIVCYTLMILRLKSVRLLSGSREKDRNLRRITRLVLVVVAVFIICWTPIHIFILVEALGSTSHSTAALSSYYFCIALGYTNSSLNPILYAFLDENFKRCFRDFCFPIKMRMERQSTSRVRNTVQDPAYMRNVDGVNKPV
Chain of Mu-type opioid receptor (Cavia porcellus) (P97266 whole entry): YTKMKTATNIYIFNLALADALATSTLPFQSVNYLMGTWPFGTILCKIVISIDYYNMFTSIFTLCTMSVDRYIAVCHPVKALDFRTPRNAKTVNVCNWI
Chain of Kappa-type opioid receptor (P41144 whole entry): as the sequence (P41144 whole entry) above
T1 sequence (P30926 whole entry): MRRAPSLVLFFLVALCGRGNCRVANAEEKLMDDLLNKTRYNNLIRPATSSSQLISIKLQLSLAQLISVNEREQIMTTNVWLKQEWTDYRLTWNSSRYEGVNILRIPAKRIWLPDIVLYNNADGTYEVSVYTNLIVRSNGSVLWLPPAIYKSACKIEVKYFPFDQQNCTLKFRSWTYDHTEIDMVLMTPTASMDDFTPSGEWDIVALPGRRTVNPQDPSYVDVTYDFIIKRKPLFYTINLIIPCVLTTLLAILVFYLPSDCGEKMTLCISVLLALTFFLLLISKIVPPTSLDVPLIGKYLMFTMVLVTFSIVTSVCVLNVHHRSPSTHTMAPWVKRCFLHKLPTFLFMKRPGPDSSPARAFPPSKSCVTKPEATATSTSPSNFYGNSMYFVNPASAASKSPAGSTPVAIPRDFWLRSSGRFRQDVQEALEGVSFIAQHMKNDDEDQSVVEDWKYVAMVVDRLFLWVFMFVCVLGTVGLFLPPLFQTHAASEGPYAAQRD
T1 sequence (P32297 whole entry): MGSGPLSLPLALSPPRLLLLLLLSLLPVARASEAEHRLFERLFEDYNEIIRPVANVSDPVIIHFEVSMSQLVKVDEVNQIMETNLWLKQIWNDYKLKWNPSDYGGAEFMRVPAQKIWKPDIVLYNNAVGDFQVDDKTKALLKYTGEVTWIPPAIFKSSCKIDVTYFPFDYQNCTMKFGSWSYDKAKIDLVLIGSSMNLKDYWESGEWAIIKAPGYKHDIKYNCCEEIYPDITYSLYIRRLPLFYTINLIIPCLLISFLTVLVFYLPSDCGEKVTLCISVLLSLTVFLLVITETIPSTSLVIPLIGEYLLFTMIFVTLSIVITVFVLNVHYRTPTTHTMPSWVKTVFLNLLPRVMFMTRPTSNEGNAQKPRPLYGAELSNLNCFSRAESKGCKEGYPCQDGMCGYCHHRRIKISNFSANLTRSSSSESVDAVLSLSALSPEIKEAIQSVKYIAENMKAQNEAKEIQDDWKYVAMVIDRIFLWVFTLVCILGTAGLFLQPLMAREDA
Chain of Mu-type opioid receptor (P97266 whole entry): as the sequence (P97266 whole entry) above

Structure (SMILES) | RI [1] | inhibition [2] [%] | Rate of inhibition [3] [s⁻¹] | inhibition [4] [%] | inhibition [5] [%] | Recovery [7] [%] | further results
COCC[C@H]1CC2CN3CCc4c([nH]c5ccccc45)[C@](C(=O)OCCN(C)C)(C2)[C@H]13 | 0.7 | 16 | 10.3 | 98 | 78 | 16 | Ki [6]: 188 nM
CNCC[C@H]1CC2CN3CCc4c([nH]c5ccccc45)[C@](C(=O)OC)(C2)[C@H]13 | 1.1 | 24 | 8.5 | 98 | 7 | 21 | –
COCC[C@H]1CC2CN3CCc4c([nH]c5ccccc45)[C@](C(=O)O)(C2)[C@H]13 | 2.4 | – | 5.1 | 59 | 7 | 27 | inhibition [8]: 11%
COCCC1C2CN3CCc4c([nH]c5ccccc45)[C@](C(=O)OC)(C2)[C@H]13 (some centres undefined) | 1.6 | 18 | 4.1 | 94 | 10 | 14 | –
COCC[C@H]1CC2CN3CCc4c([nH]c5ccccc45)[C@](C(=O)OCCO)(C2)[C@H]13 | 1.2 | 8 | 7.6 | 97 | 8 | 20 | –
COC(=O)[C@@]12CC3C[C@H](CCN(C)C)[C@@H]1N(CCc1c2[nH]c2ccccc12)C3 | 0.9 | 15 | 8 | 99 | 11 | 16 | –
COCC[C@H]1CC2CN3CCc4c([nH]c5ccccc45)[C@](C(=O)NCCO)(C2)[C@H]13 | 4.7 | 7 | 7.9 | 85 | 9 | 80 | –
COCC[C@H]1CC2CN3CCc4c([nH]c5ccccc45)[C@](C(=O)NCCCCCCNC(=O)CCCC[C@@H]4SCC5NC(=O)NC54)(C2)C13 (some centres undefined) | – | 19 | – | – | 9 | – | –
COCC[C@H]1CC2CN3CCc4c([nH]c5ccccc45)[C@](C(=O)NCCN(C)C)(C2)[C@H]13 | 3.9 | 4 | 9.5 | 93 | 11 | – | Recovery [9]: 81%
COC(=O)[C@@]12CC3C[C@H](CCOCc4ccccc4)[C@@H]1N(CCc1c2[nH]c2ccccc12)C3 | – | – | – | – | 6 | – | Rate of inhibition [10]: 2.2 s⁻¹; inhibition [11]: 64%; inhibition [8]: 12%; Recovery [12]: 0%
COC(=O)[C@@]12CC3C[C@H](CCO)[C@@H]1N(CCc1c2[nH]c2ccccc12)C3 | 5.4 | 15 | – | – | 4 | – | Recovery [13]: 73%; inhibition [14]: 98%; Rate of inhibition [15]: 6.5 s⁻¹
COCC[C@H]1CC2CN3CCc4c([nH]c5ccccc45)[C@](C(=O)OCCNC(C)=O)(C2)[C@H]13 | 3.1 | 0 | 6.7 | 95 | 3 | 45 | –
COCCOC(=O)[C@@]12CC3C[C@H](CCOC)[C@@H]1N(CCc1c2[nH]c2ccccc12)C3 | 0.6 | 5 | 6 | 99 | 24 | 8 | –
COCC[C@H]1CC2CN3CCc4c([nH]c5ccccc45)[C@](C(=O)OC)(C2)[C@H]13 [18-METHOXYCORONARIDINE] | 1 | 50 | – | – | 20 | – | Rate of inhibition [10]: 5.5 s⁻¹; inhibition [11]: 98%; Ki [16]: 1100 nM; Ki [6]: 5100 nM; Ki [17]: 700 nM; Recovery [12]: 12%
COCCNC(=O)[C@@]12CC3C[C@H](CCOC)[C@@H]1N(CCc1c2[nH]c2ccccc12)C3 | 2.3 | 10 | 9.2 | 96 | 6 | – | Recovery [9]: 46%
